Test results as given in ChEMBL document CHEMBL4715736, “Identification of anticancer agents based on the thieno[2,3-b]pyridine and 1H-pyrazole molecular scaffolds” (2016).

Assays:
Type in all cases: functional
RPMI-8226 = test: Growth inhibition of human RPMI-8226 cells assessed as cell growth at 0.01 uM incubated for 48 hrs by sulforhodamine B assay relative to control; settings: read-out: Activity
NCI-H23 [1] = test: Growth inhibition of human NCI-H23 cells assessed as cell growth at 0.01 uM incubated for 48 hrs by sulforhodamine B assay relative to control; settings: read-out: Activity
HCC 2998 [2] = test: Growth inhibition of human HCC 2998 cells assessed as cell growth at 0.01 uM incubated for 48 hrs by sulforhodamine B assay relative to control; settings: read-out: Activity
Method in brief: (§1)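 NCI Developmental Therapeutics Program NCI60 panel. Compounds that were active in the 10 µM one-dose screen went on to dose–response testing. Growth at each concentration is expressed relative to untreated control (100%). GI50 (concentration giving 50% of maximal inhibition of proliferation) and TGI (concentration giving total growth inhibition) were derived from the curves.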

HCT-15 = test: Growth inhibition of human HCT-15 cells assessed as cell growth at 0.01 uM incubated for 48 hrs by sulforhodamine B assay relative to control; settings: read-out: Activity
MDA-MB-435 = test: Growth inhibition of human MDA-MB-435 cells assessed as cell growth at 0.01 uM incubated for 48 hrs by sulforhodamine B assay relative to control; settings: read-out: Activity
A498 [3] = test: Growth inhibition of human A498 cells assessed as cell growth at 0.01 uM incubated for 48 hrs by sulforhodamine B assay relative to control; settings: read-out: Activity; method in brief: as §1
Hs-578T = test: Growth inhibition of human Hs-578T cells assessed as cell growth at 0.01 uM incubated for 48 hrs by sulforhodamine B assay relative to control; settings: read-out: Activity
MDA-MB-468 = test: Growth inhibition of human MDA-MB-468 cells assessed as cell growth at 0.01 uM incubated for 48 hrs by sulforhodamine B assay relative to control; settings: read-out: Activity
SF-539 [4] = test: Growth inhibition of human SF-539 cells assessed as cell growth at 0.1 uM incubated for 48 hrs by sulforhodamine B assay relative to control; settings: read-out: Activity
NCI/ADR-RES [5] = test: Growth inhibition of human NCI/ADR-RES cells assessed as cell growth at 0.1 uM incubated for 48 hrs by sulforhodamine B assay relative to control; settings: read-out: Activity
ACHN [6] = test: Growth inhibition of human ACHN cells assessed as cell growth at 0.1 uM incubated for 48 hrs by sulforhodamine B assay relative to control; settings: read-out: Activity
T47D [7] = test: Growth inhibition of human T47D cells assessed as cell growth at 0.1 uM incubated for 48 hrs by sulforhodamine B assay relative to control; settings: read-out: Activity
CCRF-CEM = test: Growth inhibition of human CCRF-CEM cells assessed as cell growth at 1 uM incubated for 48 hrs by sulforhodamine B assay relative to control; settings: read-out: Activity; method in brief: as §1
SR = test: Growth inhibition of human SR cells assessed as cell growth at 1 uM incubated for 48 hrs by sulforhodamine B assay relative to control; settings: read-out: Activity
HOP-92 = test: Growth inhibition of human HOP-92 cells assessed as cell growth at 1 uM incubated for 48 hrs by sulforhodamine B assay relative to control; settings: read-out: Activity
NCI-H23 [8] = test: Growth inhibition of human NCI-H23 cells assessed as cell growth at 1 uM incubated for 48 hrs by sulforhodamine B assay relative to control; settings: read-out: Activity
HCC 2998 [9] = test: Growth inhibition of human HCC 2998 cells assessed as cell growth at 1 uM incubated for 48 hrs by sulforhodamine B assay relative to control; settings: read-out: Activity; method in brief: as §1
OVCAR-3 = test: Growth inhibition of human OVCAR-3 cells assessed as cell growth at 1 uM incubated for 48 hrs by sulforhodamine B assay relative to control; settings: read-out: Activity
NCI/ADR-RES [10] = test: Growth inhibition of human NCI/ADR-RES cells assessed as cell growth at 1 uM incubated for 48 hrs by sulforhodamine B assay relative to control; settings: read-out: Activity
SN12C = test: Growth inhibition of human SN12C cells assessed as cell growth at 1 uM incubated for 48 hrs by sulforhodamine B assay relative to control; settings: read-out: Activity
PC-3 = test: Growth inhibition of human PC-3 cells assessed as cell growth at 1 uM incubated for 48 hrs by sulforhodamine B assay relative to control; settings: read-out: Activity
K562 = test: Growth inhibition of human K562 cells assessed as cell growth at 100 uM incubated for 48 hrs by sulforhodamine B assay relative to control; settings: read-out: Activity
HOP-62 = test: Growth inhibition of human HOP-62 cells assessed as cell growth at 100 uM incubated for 48 hrs by sulforhodamine B assay relative to control; settings: read-out: Activity
SF-539 [11] = test: Growth inhibition of human SF-539 cells assessed as cell growth at 100 uM incubated for 48 hrs by sulforhodamine B assay relative to control; settings: read-out: Activity
Malme-3M = test: Growth inhibition of human Malme-3M cells assessed as cell growth at 100 uM incubated for 48 hrs by sulforhodamine B assay relative to control; settings: read-out: Activity
SK-MEL-28 = test: Growth inhibition of human SK-MEL-28 cells assessed as cell growth at 100 uM incubated for 48 hrs by sulforhodamine B assay relative to control; settings: read-out: Activity
SK-MEL-5 = test: Growth inhibition of human SK-MEL-5 cells assessed as cell growth at 100 uM incubated for 48 hrs by sulforhodamine B assay relative to control; settings: read-out: Activity
UACC-62 = test: Growth inhibition of human UACC-62 cells assessed as cell growth at 100 uM incubated for 48 hrs by sulforhodamine B assay relative to control; settings: read-out: Activity
SK-OV-3 = test: Growth inhibition of human SK-OV-3 cells assessed as cell growth at 100 uM incubated for 48 hrs by sulforhodamine B assay relative to control; settings: read-out: Activity
A498 [12] = test: Growth inhibition of human A498 cells assessed as cell growth at 100 uM incubated for 48 hrs by sulforhodamine B assay relative to control; settings: read-out: Activity; method in brief: as §1
ACHN [13] = test: Growth inhibition of human ACHN cells assessed as cell growth at 100 uM incubated for 48 hrs by sulforhodamine B assay relative to control; settings: read-out: Activity
HT-29 = test: Growth inhibition of human HT-29 cells incubated for 48 hrs by sulforhodamine B assay
Method in brief: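 NCI60 panel at the NCI Developmental Therapeutics Program. Only compounds active in the 10 µM screen went to dose-response testing. GI50, the concentration giving 50% of maximal inhibition of proliferation, and TGI, the concentration giving total growth inhibition, were derived from the dose-response curves.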

U-251 = test: Growth inhibition of human U-251 cells incubated for 48 hrs by sulforhodamine B assay
Method in brief: (§2)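 NCI DTP 60-line human tumour panel. Dose-response curves were run only for ligands active in the initial 10 µM screen. GI50 (concentration giving 50% of maximal inhibition of proliferation) and TGI (concentration giving total growth inhibition) were derived from these curves.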

T47D [14] = test: Growth inhibition of human T47D cells incubated for 48 hrs by sulforhodamine B assay; settings: for CC50: read-out: LC50 (the source's name); method in brief: as §2
786-0 = test: Growth inhibition of human 786-0 cells assessed as cell growth at 100 uM incubated for 48 hrs by sulforhodamine B assay relative to control; settings: read-out: Activity

SMILES: Cc1cc(C)c(NC(=O)c2sc3nc4c(cc3c2N)CN(Cc2ccccc2)CC4)c(C)c1
- growth at 0.01 µM (RPMI-8226): 101%
- growth at 0.01 µM (NCI-H23 [1]): 102%
- growth at 0.01 µM (HCC 2998 [2]): 105%
- growth at 0.01 µM (HCT-15): 93%
- growth at 0.01 µM (MDA-MB-435): 92%
- growth at 0.01 µM (A498 [3]): 87%
- growth at 0.01 µM (Hs-578T): 84%
- growth at 0.01 µM (MDA-MB-468): 99%
- growth at 0.1 µM (SF-539 [4]): 96%
- growth at 0.1 µM (NCI/ADR-RES [5]): 100%
- growth at 0.1 µM (ACHN [6]): 100%
- growth at 0.1 µM (T47D [7]): 93%
- growth at 1 µM (CCRF-CEM): 88%
- growth at 1 µM (SR): 68%
- growth at 1 µM (HOP-92): 49%
- growth at 1 µM (NCI-H23 [8]): 93%
- growth at 1 µM (HCC 2998 [9]): 103%
- growth at 1 µM (OVCAR-3): 76%
- growth at 1 µM (NCI/ADR-RES [10]): 69%
- growth at 1 µM (SN12C): 92%
- growth at 1 µM (PC-3): 75%
- growth at 100 µM (K562): 13%
- growth at 100 µM (HOP-62): 7%
- growth at 100 µM (SF-539 [11]): -45%
- growth at 100 µM (Malme-3M): -17%
- growth at 100 µM (SK-MEL-28): -30%
- growth at 100 µM (SK-MEL-5): -49%
- growth at 100 µM (UACC-62): -22%
- growth at 100 µM (SK-OV-3): 16%
- growth at 100 µM (A498 [12]): -2%
- growth at 100 µM (ACHN [13]): 6%
- GI50 (HT-29): 2.88 µM
- LC50 (HT-29): > 100 µM
- TGI (HT-29): 13.2 µM
- GI50 (U-251): 4.35 µM
- LC50 (concentration killing 50% of cells) (U-251): > 100 µM
- TGI (U-251): 24.2 µM
- GI50 (T47D [14]): 2.62 µM
- TGI (T47D [14]): > 100 µM
- CC50 (T47D [14]): > 100 µM

SMILES: CN1CCc2nc3sc(C(N)=O)c(N)c3c(-c3cccs3)c2C1
- growth at 0.01 µM (RPMI-8226): 108%
- growth at 0.01 µM (NCI-H23 [1]): 97%
- growth at 0.01 µM (HCC 2998 [2]): 94%
- growth at 0.01 µM (HCT-15): 103%
- growth at 0.01 µM (MDA-MB-435): 95%
- growth at 0.01 µM (A498 [3]): 97%
- growth at 0.01 µM (Hs-578T): 95%
- growth at 0.01 µM (MDA-MB-468): 86%
- growth at 0.1 µM (SF-539 [4]): 104%
- growth at 0.1 µM (NCI/ADR-RES [5]): 96%
- growth at 0.1 µM (T47D [7]): 94%
- growth at 1 µM (CCRF-CEM): 104%
- growth at 1 µM (SR): 71%
- growth at 1 µM (HOP-92): 104%
- growth at 1 µM (NCI-H23 [8]): 89%
- growth at 1 µM (HCC 2998 [9]): 94%
- growth at 1 µM (OVCAR-3): 87%
- growth at 1 µM (NCI/ADR-RES [10]): 91%
- growth at 1 µM (SN12C): 80%
- growth at 1 µM (PC-3): 106%
- growth at 100 µM (K562): 2%
- growth at 100 µM (HOP-62): 2%
- growth at 100 µM (SF-539 [11]): -39%
- growth at 100 µM (Malme-3M): -11%
- growth at 100 µM (SK-MEL-28): -18%
- growth at 100 µM (SK-MEL-5): -42%
- growth at 100 µM (UACC-62): -55%
- growth at 100 µM (SK-OV-3): 17%
- growth at 100 µM (786-0): 15%
- growth at 100 µM (A498 [12]): -23%
- GI50 (HT-29): 3.11 µM
- LC50 (HT-29): > 100 µM
- TGI (HT-29): 70.9 µM
- GI50 (U-251): 3.18 µM
- LC50 (concentration killing 50% of cells) (U-251): > 100 µM
- TGI (U-251): > 100 µM
- GI50 (T47D [14]): 2.81 µM
- TGI (T47D [14]): > 100 µM
- CC50 (T47D [14]): > 100 µM
